Read-outs that look alike come from different tables or passages of the source. Values belong to the substance of their own block, whether it stands above or below them.
Columns and labels:
[1] = test system: TCR of biotin-YIPSAEK(IASA)I-specific CTL clones; details: different cell types; cited from earlier work
Kd molecule [2] = details: cited from earlier work
N9 TCR / Kd molecule = assay: Inhibition of N9 TCR photoaffinity labeling by competitor peptides and mAbs; type: binding, mouse; details: competitor peptide at 300-fold molar excess; N9 cells; SDS-PAGE 10%, nonreducing
CTL clone N9 = assay: 51Cr-release CTL recognition assay, clone N9; type: cell-based, mouse
Method in brief: (§1)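 Test peptide derivatives were titrated in threefold dilutions on P815 target cells in a 51Cr-release assay at an E/T ratio of 3:1, run 4 h at 37°C. Specific lysis = 100 × (experimental − spontaneous)/(total − spontaneous). Relative antigenic activity = concentration of the reference photoprobe giving 50% maximal lysis divided by that of the variant.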

[3] = test system: TCR of biotin-YIPSAEK(IASA)I-specific CTL clones; assay: TCR photoaffinity labeling on living CTL clones; type: binding, mouse; details: for TCR photoaffinity labeling: 4-5 h 37 C, UV 312 nm 5 min, TCR immunoprecipitated, SDS-PAGE
Method in brief: (§2)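 Live CTL clone cells were washed into DMEM with 0.5% FCS and 10 mM Hepes. They were incubated with biotinylated 125I-IASA photoprobe (~2,000 Ci/mmol) plus human β2m, 4-5 h at 37°C in 5% CO2, then UV irradiated at 312 nm for 5 min at 4°C. Cells were lysed in 0.7% NP-40 with leupeptin, PMSF and iodoacetamide. Kd (mAb 20-8-4S) or TCR-α/β (H57-597) was immunoprecipitated and run on 10% reducing SDS-PAGE.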

[4] = test system: biotin-YIPSAEK(IASA)I-specific CTL clones; assay: CTL recognition of peptide derivatives, statements over several clones; type: cell-based, mouse
Method in brief: as §1

Kd molecule [5] = details: compared with isomeric IASA-YIPSAEK(biotin)I or the parent derivative; cited from earlier work
Kd molecule [6] = assay: Kd photoaffinity labeling on CTL clones; type: binding, mouse; details: UV irradiation, Kd immunoprecipitated, SDS-PAGE 10%, reducing
Method in brief: as §2

Substance: IASA-YIPSAEK(biotin)I
TCR photoaffinity labeling [1]: failsto label | Kd photoaffinity labeling (Kd molecule [2]): selectively labeled the Kd molecules

Substance: YIPSAEKI [PbCS 253-260]
effect on N9 TCR labeling by biotin-YIPSAEK(125IASA)I (N9 TCR / Kd molecule): abolished

Substance: biotin-YIPSAEK (4-azido benzoic acid [ABA]I [biotin-YIPSAEK(ABA)I]
efficiency of recognition relative to the original photoprobe (CTL clone N9; clone N9, versus biotin-YIPSAEK(IASA)I): about 50 times

Substance: biotin-YIPSAEK(125IASA)I
TCR photoaffinity labeling ([3]; clone N1): No significant TCR labeling | TCR photoaffinity labeling ([3]; clone N4): showed TCR photoaffinity labeling | TCR photoaffinity labeling ([3]; clone N9): showed TCR photoaffinity labeling | photoaffinity-labeled TCR chain ([3]; clone N9, two-dimensional gel electrophoresis): labeled both chains | TCR photoaffinity labeling ([3]; clone N11): showed TCR photoaffinity labeling | TCR photoaffinity labeling ([3]; clone O1): No significant TCR labeling | TCR photoaffinity labeling ([3]; clone O7): No significant TCR labeling | TCR photoaffinity labeling ([3]; clone O11): No significant TCR labeling

Substance: biotin-YIPSAEK(ASA)I
improvement of recognition on removal of the iodine from the IASA group ([4]; the other four clones, versus biotin-YIPSAEK(IASA)I): 6-12 fold

Substance: biotin-YIPSAEK(BA)I
recognition by clone N9 compared with the original conjugate (CTL clone N9; clone N9, only clone among the eight to recognize this variant): as efficientlyas the original

Substance: biotin-YIPSAEK(IASA)I
binding to Kd molecules (Kd molecule [5]): bound equally efficiently | Kd photoaffinity labeling (Kd molecule [2]): could not | recognition by clone O8 ([4]; additional clone 08, data not shown): recognized

Kd photoaffinity labeling (Kd molecule [6]; clone N1): slightly reduced | Kd photoaffinity labeling (Kd molecule [6]; clone N4): efficient | Kd photoaffinity labeling (Kd molecule [6]; clone N6): efficient | Kd photoaffinity labeling (Kd molecule [6]; clone N9): efficient | Kd photoaffinity labeling (Kd molecule [6]; clone N11): slightly reduced | Kd photoaffinity labeling (Kd molecule [6]; clone O1): efficient
Substance: lZSlASA-YIPSAEK(biotin)I [125IASA-YIPSAEK(biotin)I]

— publication PMC2191018 (The Journal of Experimental Medicine, 1993)
